Reference: the M2OR odorant receptor database

Key:
Conditions in all cases: stereoisomer not certain
OR52E1 (Homo sapiens) = OR52E1 (Homo sapiens) (UniProt Q8NGJ3)
In short: (§1)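 Assay methods differ from source to source, frequently being transient luciferase assays in mammalian cell lines. For each receptor–molecule pair, the label responsive (active) applies when the original authors judged the measured signal statistically different from baseline, and non-responsive (inactive) applies otherwise.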

OR52E2 (Homo sapiens) = OR52E2 (Homo sapiens) (UniProt Q8NGJ4)
Chain of OR52E2 (Homo sapiens) (Q8NGJ4 whole entry): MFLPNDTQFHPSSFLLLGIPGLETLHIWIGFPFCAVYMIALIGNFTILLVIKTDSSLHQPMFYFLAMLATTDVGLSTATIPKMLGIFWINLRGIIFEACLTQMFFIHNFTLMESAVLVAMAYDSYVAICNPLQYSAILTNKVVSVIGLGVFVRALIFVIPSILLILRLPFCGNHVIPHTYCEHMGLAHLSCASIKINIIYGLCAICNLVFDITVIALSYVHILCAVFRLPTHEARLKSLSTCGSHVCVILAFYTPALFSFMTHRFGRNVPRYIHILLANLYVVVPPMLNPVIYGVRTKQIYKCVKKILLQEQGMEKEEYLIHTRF
In short: as §1

OR52E4 (Homo sapiens) = OR52E4 (Homo sapiens) (UniProt Q8NGH9)
Chain of OR52E4 (Homo sapiens) (Q8NGH9 whole entry): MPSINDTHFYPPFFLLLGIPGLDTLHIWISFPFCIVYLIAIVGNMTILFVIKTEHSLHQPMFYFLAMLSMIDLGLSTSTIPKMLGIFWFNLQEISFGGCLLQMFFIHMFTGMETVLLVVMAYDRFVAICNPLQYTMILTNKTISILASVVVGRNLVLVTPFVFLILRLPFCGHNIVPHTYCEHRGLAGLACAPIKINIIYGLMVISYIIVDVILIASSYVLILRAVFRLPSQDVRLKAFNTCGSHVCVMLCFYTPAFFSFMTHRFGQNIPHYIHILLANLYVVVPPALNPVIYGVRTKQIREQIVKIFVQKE
In short: as §1

OR52E5 (Homo sapiens) = OR52E5 (Homo sapiens) (UniProt Q8NH55)
Chain of OR52E5 (Homo sapiens) (Q8NH55 whole entry): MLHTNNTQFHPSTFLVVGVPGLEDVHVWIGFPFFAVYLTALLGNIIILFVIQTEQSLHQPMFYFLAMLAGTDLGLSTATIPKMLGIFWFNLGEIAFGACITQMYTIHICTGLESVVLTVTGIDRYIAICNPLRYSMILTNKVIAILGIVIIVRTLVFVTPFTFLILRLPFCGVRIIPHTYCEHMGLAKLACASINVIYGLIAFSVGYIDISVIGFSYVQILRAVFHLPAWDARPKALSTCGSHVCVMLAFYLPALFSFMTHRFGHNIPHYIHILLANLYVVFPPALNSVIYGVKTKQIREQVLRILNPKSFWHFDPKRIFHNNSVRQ
In short: as §1

OR52E6 (Homo sapiens) = OR52E6 (Homo sapiens) (UniProt Q96RD3)
Chain of OR52E6 (Homo sapiens) (Q96RD3 whole entry): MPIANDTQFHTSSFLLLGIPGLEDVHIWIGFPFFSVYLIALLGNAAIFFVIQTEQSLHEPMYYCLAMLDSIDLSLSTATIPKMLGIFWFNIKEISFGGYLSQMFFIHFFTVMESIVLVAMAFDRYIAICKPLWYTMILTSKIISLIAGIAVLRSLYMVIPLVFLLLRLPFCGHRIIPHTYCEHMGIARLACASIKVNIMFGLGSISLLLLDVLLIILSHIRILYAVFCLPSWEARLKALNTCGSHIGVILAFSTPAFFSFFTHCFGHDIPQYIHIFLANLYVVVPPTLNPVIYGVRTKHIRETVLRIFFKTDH
In short: as §1

OR52I1 (Homo sapiens) = OR52I1 (Homo sapiens) (UniProt Q8NGK6)
Chain of OR52I1 (Homo sapiens) (Q8NGK6 whole entry): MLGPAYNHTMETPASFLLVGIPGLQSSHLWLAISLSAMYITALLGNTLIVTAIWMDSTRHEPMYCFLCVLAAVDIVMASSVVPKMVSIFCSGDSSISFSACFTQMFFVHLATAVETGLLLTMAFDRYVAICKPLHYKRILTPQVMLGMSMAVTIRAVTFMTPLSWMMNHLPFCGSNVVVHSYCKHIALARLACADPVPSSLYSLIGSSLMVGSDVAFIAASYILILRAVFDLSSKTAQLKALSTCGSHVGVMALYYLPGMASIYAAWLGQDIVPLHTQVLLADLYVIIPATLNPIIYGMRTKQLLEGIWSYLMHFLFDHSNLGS
In short: as §1

OR52I2 (Homo sapiens) = OR52I2 (Homo sapiens) (UniProt Q8NH67)
Chain of OR52I2 (Homo sapiens) (Q8NH67 whole entry): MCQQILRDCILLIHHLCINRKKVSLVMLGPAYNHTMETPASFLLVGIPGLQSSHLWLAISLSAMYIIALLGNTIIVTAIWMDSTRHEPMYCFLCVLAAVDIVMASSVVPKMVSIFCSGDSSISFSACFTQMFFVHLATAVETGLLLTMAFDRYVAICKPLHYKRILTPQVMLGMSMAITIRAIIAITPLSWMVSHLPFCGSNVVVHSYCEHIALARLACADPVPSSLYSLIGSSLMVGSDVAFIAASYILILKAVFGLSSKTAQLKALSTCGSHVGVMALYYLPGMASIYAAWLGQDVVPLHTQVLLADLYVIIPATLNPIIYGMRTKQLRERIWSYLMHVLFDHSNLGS
In short: as §1

OR52J3 (Homo sapiens) = OR52J3 (Homo sapiens) (UniProt Q8NH60)
Chain of OR52J3 (Homo sapiens) (Q8NH60 whole entry): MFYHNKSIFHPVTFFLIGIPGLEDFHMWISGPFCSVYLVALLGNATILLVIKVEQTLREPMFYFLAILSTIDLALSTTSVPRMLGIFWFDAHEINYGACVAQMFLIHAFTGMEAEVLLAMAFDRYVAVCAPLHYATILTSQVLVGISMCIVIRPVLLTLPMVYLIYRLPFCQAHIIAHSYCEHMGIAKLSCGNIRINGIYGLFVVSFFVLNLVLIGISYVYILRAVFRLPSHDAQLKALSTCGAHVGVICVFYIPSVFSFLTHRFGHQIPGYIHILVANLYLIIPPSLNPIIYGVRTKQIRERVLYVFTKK
In short: as §1

OR52K1 (Homo sapiens) = OR52K1 (Homo sapiens) (UniProt Q8NGK4)
Chain of OR52K1 (Homo sapiens) (Q8NGK4 whole entry): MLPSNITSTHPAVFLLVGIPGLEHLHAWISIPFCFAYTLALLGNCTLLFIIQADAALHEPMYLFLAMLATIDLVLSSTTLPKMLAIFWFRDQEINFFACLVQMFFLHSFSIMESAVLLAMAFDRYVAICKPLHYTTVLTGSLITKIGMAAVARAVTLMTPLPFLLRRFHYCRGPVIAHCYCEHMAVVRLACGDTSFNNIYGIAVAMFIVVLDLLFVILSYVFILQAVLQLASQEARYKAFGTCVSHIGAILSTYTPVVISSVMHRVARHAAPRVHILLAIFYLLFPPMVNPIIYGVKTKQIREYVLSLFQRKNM
In short: as §1

Measured: odorant receptor agonist call

Chain of OR52E1 (Homo sapiens) (Q8NGJ3 whole entry): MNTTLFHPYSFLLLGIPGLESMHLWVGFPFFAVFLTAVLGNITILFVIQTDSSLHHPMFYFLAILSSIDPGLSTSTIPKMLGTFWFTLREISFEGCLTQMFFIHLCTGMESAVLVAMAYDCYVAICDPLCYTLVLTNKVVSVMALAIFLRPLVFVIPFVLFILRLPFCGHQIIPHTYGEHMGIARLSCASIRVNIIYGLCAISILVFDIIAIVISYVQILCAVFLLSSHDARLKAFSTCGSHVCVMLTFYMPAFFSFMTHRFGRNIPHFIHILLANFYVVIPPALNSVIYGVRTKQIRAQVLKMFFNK

Cc1c([N+](=O)[O-])c(C)c([N+](=O)[O-])c(C(C)(C)C)c1[N+](=O)[O-]
inactive: all assays above

C=CCOC(=O)Cc1ccccc1
not listed: OR52E5 (Homo sapiens)
inactive: all other assays above
